# Platelet DG rel – inhibitors of platelet dense granule secretion, primary screen, cell-based, MLPCN, human platelets; human platelet-rich plasma, SFLLRN dense granule ATP release, luminescence; inhibition, %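 (compounds screened at 7.5 µM in platelet-rich plasma)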; 300,000 compounds, 0.22% hits;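 active = mean replicate score, as percent of positive control, at or above 50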
# STAT1 blocker – STAT1 signaling inhibitors, primary screen, cell-based, HTS, luciferase reporter | NIH 3T3 STAT1-luciferase reporter, IFN-gamma, luminescence | inhibition, % at 5.5 µM | 200,000 compounds, 0.35% hits | AID 920, 2007;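 active = inhibition above a set limit, the mean inhibition across all tested compounds plus 3 SD, cut at about 34% in these data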;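 also: 0% = IFN-gamma with DMSO and 100% = IFN-gamma with 300 µM nifuroxazide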
# Lipid droplet – inhibitors of hepatocyte lipid droplet formation, primary screen, imaging, high-throughput imaging, BODIPY stain | AML12 mouse hepatocytes, oleate lipid droplets | inhibition, % at 6.5 µM | 240,000 compounds, 0.4% hits;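 active = lipid droplet intensity inhibited by at least 50%, with more than 500 cells counted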
#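 Technique: fluorescence imaging, 20x objective, two fields per well / Assay system: AML12 hepatocytes (mouse) / Measure: % inhibition of lipid droplet signal / Doses: 6.5 µM single-point dosing / Incubation: overnight exposure / Reagent: 100 µM oleic acid challenge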
# STAT3 inh – IL-6 driven STAT3 reporter inhibitors, primary screen, U3A cells, luciferase, luminescence, MLSCN library. IL-6 STAT3-luciferase reporter; host cell line lacks STAT1. 190,000 compounds, 0.89% hits. inhibition, % at 5.5 µM;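 active = inhibition above the mean inhibition across all screened compounds plus 3 SD, cut at about 44% in these data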;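 also: 0% = DMSO only wells and 100% = 100 µM nifuroxazide control wells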
# PPC-1+TRAIL kill – compounds killing PPC-1 cancer cells with TRAIL present, primary screen, TRAIL potentiator project, ATPLite luminescence, uHTS; PPC-1 cells + TRAIL, ATPLite viability luminescence; cell killing (% activity), % at 4 µM or 5 µM; 220,000 compounds, 0.41% hits;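 active = cell killing above 50% in the first pass at 4 µM, then a duplicate retest at 5 µM averaging 50% or more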;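 also: plate controls were cells with TRAIL plus DMSO for no effect and medium-only wells lacking cells for full effect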
# H9c2 TAG inh – inhibitors of triacylglycerol accumulation, primary screen, cell-based, uHTS, fluorescence, H9c2; 230,000 compounds, 0.66% hits; inhibition, % at 12.5 µM; H9c2 cells, Nile Red lipid (TAG) fluorescence; cells loaded with 200 µM oleic acid;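 active = pattern-corrected inhibition of lipid staining of at least 50% with the nuclear-stain viability signal not falling by more than 50%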;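 also: 0% = DMSO wells and 100% = triacsin C control wells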
# TAG conf – triacylglycerol accumulation inhibitors, retest, confirmation, cell-based, single concentration, Nile Red fluorescence, H9c2 | inhibition, % at 12.5 µM | shares compounds with H9c2 TAG inh | 990 compounds, 71% hits | H9c2 lipid accumulation; cells loaded with 200 µM oleic acid;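 active = mean inhibition across replicates of 40% or more; inactive = mean inhibition below 40%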;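 also: plate controls were DMSO only wells for no effect and Triacsin C treated wells for full effect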
# Starred values were filed as active, the others as inactive; nt = no result given. An excerpt weighted towards active compounds, which were near 1.5% of everything screened.
SMILES,Platelet DG rel,STAT1 blocker,Lipid droplet,STAT3 inh,PPC-1+TRAIL kill,H9c2 TAG inh,TAG conf
C(=N\Nc1nc2ccccc2[nH]1)/C1CCCCC1,-5,-25,11,-11,20,74*,10
CCC1NC(=O)c2cc3ccccc3cc2-n2c1nc1ccc(OC)cc1c2=O (stereo unspecified),nt,nt,nt,nt,nt,8,nt
O=C(Nc1ccc2c(c1)OCCO2)c1cc2sccc2n1Cc1ccccc1,4,-12,nt,27,17,60*,26
O=C(Cn1c(=O)oc2cc(S(=O)(=O)N3CCCC3)ccc21)Nc1ccccn1,nt,nt,nt,nt,nt,2,nt
CCOCC(=O)NC1CCc2cc(OC)c(OC)c(OC)c2-c2ccc(SC)c(=O)cc21 (stereo unspecified),nt,nt,nt,nt,nt,54*,38
Cc1ccc(NC(=O)COC(=O)c2ccc3c(c2)NC(=O)C2CCCN32)cc1 (stereo unspecified),5,-5,-5,5,20,66*,22
COc1ccc(-c2cc(C(=O)Nc3cc(OC)cc(C(=O)Nc4cccc(C(F)(F)F)c4)c3)[nH]n2)cc1,-6,nt,48,nt,26,84*,77*
COc1ccc(C[C@H]2CN3C(=NC[C@@H]3Cc3ccc(O)cc3)N2C[C@H](C)NC(=O)CCC2CCCCC2)cc1,3,nt,3,nt,14,51*,39
O=C(Nc1cccc2ncccc12)c1ccc(Cl)cc1,5,nt,6,nt,nt,71*,75*
CCn1c(N)nc2c1c(=O)n(C)c(=O)n2C,-17,-1,7,1,12,9,nt
Cc1ccc(-n2c(=O)[nH]c3cc(C(=O)NC4CCN(Cc5ccccc5)CC4)ccc3c2=O)cc1,6,-3,nt,13,4,75*,28
COc1ccc(OC)c(-c2cc(C(=O)Nc3c(C)nn(Cc4ccc(Cl)cc4)c3C)no2)c1,11,1,nt,14,-6,nt,nt
C#CCN(C[C@H]1[C@H](OC(=O)NCC2CCCCC2)[C@H](OC(=O)NCC2CCCCC2)C[C@@H](C(=O)OC)[C@H]1C(=O)OC)S(=O)(=O)c1ccc(C)cc1,nt,nt,nt,nt,nt,82*,89*
COCc1cccc(-c2csc(C(C)(O)c3cccc(OC)c3)n2)c1 (stereo unspecified),nt,nt,nt,nt,nt,-29,nt
Cc1ccccc1NC1=CC(=O)CC(C)(C)C1,-1,2,-7,3,22,nt,nt
O=C(NCC1CCCCC1)c1ccc2nc([C@@H]3O[C@H](CO)[C@H](O)[C@H](O)[C@H]3O)[nH]c2c1,nt,nt,nt,nt,nt,-4,nt
C[C@H]1CN([C@@H](C)CO)C(=O)CCCn2nncc2CO[C@H]1CN(C)S(=O)(=O)c1cccs1,nt,nt,nt,nt,nt,1,nt
CCNc1nc(SC(C)C(=O)Nc2ccccc2)nc(N(C)C)n1 (stereo unspecified),13,6,32,2,9,54*,28
COCCCn1c(C(=O)N2CCOCC2)cc2c(=O)n3cccc(C)c3nc21,0,nt,-6,nt,nt,22,nt
O=C1Nc2ccc(Br)cc2/C1=N\N=C\C1=C(N2CCOCC2)C(=C/c2ccccc2)/CC1,nt,nt,nt,nt,nt,84*,136*
CCCCOc1ccccc1C1CC(=O)NC2=C1C(=O)CCC2 (stereo unspecified),0,-10,nt,3,8,71*,66*
COc1ccc(CN2CCC[C@]3(N[C@H](c4ccc(C(F)(F)F)cc4)[C@@H]4C(=O)N(Cc5ccccc5)C(=O)[C@@H]43)C2=O)cc1,nt,nt,nt,nt,nt,6,nt
O=C(Nc1ccc(-c2csc(Nc3cccc(C(F)(F)F)c3)n2)cc1)c1cc([N+](=O)[O-])cc(C(F)(F)F)c1,5,nt,7,nt,2,71*,68*
CCCCCOc1ccc(NC(=O)CSc2cccc3cccnc23)cc1,-1,-3,-1,4,14,57*,56*
CSc1cc(-c2ccc(Cl)cc2)n(Cc2ccccc2)c(=O)c1C#N,-32,-1,7,0,15,64*,36
CC1=CC(=O)Nc2ccccc2S1,nt,nt,nt,nt,nt,-13,nt
c1ccc(C2Nc3ccccc3-c3nc4ccccc4n32)nc1 (stereo unspecified),3,-17,-3,22,nt,55*,16
